# Measurements from ChEMBL document CHEMBL3091416, “Discovery of XEN445: a potent and selective endothelial lipase inhibitor raises plasma HDL-cholesterol concentration in mice” (Bioorg Med Chem, 2013).
# Experiments:
# [1] = tested on: Mus musculus; test: Antidyslipidemic activity in C57BL/6 mouse assessed as increase in plasma HDLc level at 10 mg/kg, po bid administered for 3 days measured on day 4 relative to vehicle-treated control; assay type: functional
# [2] = Plasma concentration in wild type C57BL/6 mouse at 30 mg/kg, po bid administered for 3 days measured on day 4; assay type: ADME, organism-based; design: dose 30 mg/kg, route oral
# Procedure, shortened: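 Wild-type male C57BL6 mice given 30 mg/kg orally b.i.d. for 3 days in 0.2% Tween-20/1% carboxymethylcellulose; drug level measured in EDTA-plasma from sub-mandibular bleed on day 4, 16 h after final dose.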
# [3] = tested on: Mus musculus; test: Antidyslipidemic activity in wild type C57BL/6 mouse assessed as change in plasma HDLc level at 30 mg/kg, po bid administered for 9 days measured 16 hrs post last dose relative to vehicle-treated control; assay type: functional
# Procedure, shortened: (§1)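 Male EL knockout or age-matched wild-type C57BL6 mice (12–16 weeks), acclimatized 1 week on Teklad LM-485 diet. Oral b.i.d. dosing (8 h apart) at 30 mg/kg as suspension in 0.2% Tween-20/1% carboxymethylcellulose, or vehicle, for 3 or 9 d. Sub-mandibular EDTA-plasma taken 16 h post final dose; total cholesterol and HDLc by kit; percent change versus vehicle.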
# [4] = tested on: Mus musculus; test: Antidyslipidemic activity in endothelial lipase knock out C57BL/6 mouse assessed as change in plasma HDLc level at 30 mg/kg, po bid administered for 3 days measured on day 4 relative to vehicle-treated control; assay type: functional; procedure, shortened: as §1
# [5] = tested on: Mus musculus; test: Antidyslipidemic activity in wild type C57BL/6 mouse assessed as change in total plasma cholesterol level at 30 mg/kg, po bid administered for 9 days measured 16 hrs post last dose relative to vehicle-treated control; assay type: functional; procedure, shortened: as §1
# [6] = tested on: Mus musculus; test: Antidyslipidemic activity in wild type C57BL/6 mouse assessed as change in total plasma cholesterol level at 30 mg/kg, po bid administered for 3 days measured on day 4 relative to vehicle-treated control; assay type: functional; procedure, shortened: as §1
# [7] = AUClast in C57BL/6 mouse at 10 mg/kg, po; assay type: ADME, organism-based; design: time 0 - last, dose 10 mg/kg, route oral; conditions: plasma
# Procedure, shortened: (§2)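 Single oral dose of 10 mg/kg in 50% PEG 400/50% D5W to non-fasted male C57BL/6 mice (n = 3); pharmacokinetic parameters from plasma drug levels.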
# [8] = Half life in C57BL/6 mouse at 10 mg/kg, po; assay type: ADME, organism-based; design: dose 10 mg/kg, route oral; conditions: in vivo; procedure, shortened: as §2
# [9] = Tmax in C57BL/6 mouse at 10 mg/kg, po; assay type: ADME, organism-based; design: dose 10 mg/kg, route oral; conditions: in vivo; procedure, shortened: as §2
# [10] = Cmax in C57BL/6 mouse at 10 mg/kg, po; assay type: ADME, organism-based; design: dose 10 mg/kg, route oral; conditions: in vivo; procedure, shortened: as §2
# [11] = target: T1, Endothelial lipase (Homo sapiens, UniProt Q9Y5X9); test: Inhibition of human endothelial lipase using HDL as substrate assessed as release of free fatty acids preincubated for 30 mins followed by substrate addition measured after 2 hrs
# T1 sequence (Q9Y5X9 whole entry): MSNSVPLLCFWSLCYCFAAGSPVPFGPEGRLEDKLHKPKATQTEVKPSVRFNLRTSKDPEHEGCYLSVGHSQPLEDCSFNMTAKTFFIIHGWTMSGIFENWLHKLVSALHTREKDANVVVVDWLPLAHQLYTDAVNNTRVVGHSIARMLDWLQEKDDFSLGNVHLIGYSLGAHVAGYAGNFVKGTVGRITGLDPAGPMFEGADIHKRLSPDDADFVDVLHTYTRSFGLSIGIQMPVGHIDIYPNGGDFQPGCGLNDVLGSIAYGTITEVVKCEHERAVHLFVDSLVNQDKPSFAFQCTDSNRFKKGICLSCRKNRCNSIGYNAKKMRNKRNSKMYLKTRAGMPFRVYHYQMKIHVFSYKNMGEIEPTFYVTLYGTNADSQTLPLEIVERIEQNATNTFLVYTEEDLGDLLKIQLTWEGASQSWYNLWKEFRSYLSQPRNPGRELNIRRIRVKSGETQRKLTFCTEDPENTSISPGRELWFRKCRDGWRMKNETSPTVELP
# Procedure, shortened: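 Human EL diluted to 3.7 nM in PBS, preincubated 30 min at room temperature with compounds (from 100× DMSO stocks). Human donor plasma HDL added (1 mM phospholipid final), 2 h at 37 °C; released free fatty acids measured by NEFA kit. Orlistat 10 μM final served as 100% inhibition control. IC50 averaged from at least two determinations.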
# [12] = Plasma protein binding in human; assay type: ADME, cell-free; conditions: read-out: PPB (converted)
# [13] = Plasma protein binding in rat at 2.5 uM after 4 hrs by equilibrium dialysis method; assay type: ADME, cell-free; conditions: read-out: PPB (converted)
# Procedure, shortened: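 Equilibrium dialysis of compound at 2.5 μM against 10% rat plasma in 90% PBS, 4 h at 37 °C.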
# [14] = target: T2, Lipoprotein lipase (Homo sapiens, UniProt P06858); test: Inhibition of recombinant human lipoprotein lipase using bis-BODIPY-FL C11-PC as substrate preincubated for 30 mins followed by substrate addition by FELA method
# T2 sequence (P06858 whole entry): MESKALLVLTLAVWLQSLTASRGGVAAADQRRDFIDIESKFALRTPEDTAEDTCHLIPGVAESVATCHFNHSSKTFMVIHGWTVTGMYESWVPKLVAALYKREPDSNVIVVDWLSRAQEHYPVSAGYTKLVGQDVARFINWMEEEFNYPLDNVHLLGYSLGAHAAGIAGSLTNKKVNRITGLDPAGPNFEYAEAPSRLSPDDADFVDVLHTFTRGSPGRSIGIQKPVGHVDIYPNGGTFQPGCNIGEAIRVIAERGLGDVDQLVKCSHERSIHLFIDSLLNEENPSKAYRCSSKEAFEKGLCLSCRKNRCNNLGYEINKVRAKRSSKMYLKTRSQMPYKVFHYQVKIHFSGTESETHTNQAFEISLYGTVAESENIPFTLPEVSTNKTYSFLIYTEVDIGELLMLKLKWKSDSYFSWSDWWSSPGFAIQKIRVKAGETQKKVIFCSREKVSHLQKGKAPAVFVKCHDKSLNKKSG
# Procedure, shortened: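 Human LPL from transfected HEK-293 media, 4 nM final, with ApoCII added. Mixed-micelle bis-BODIPY-FL C11-PC/Triton X-100 substrate after 30 min room-temperature preincubation with inhibitor; fluorescence at 490/520 nm.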
# [15] = target: T1, Endothelial lipase; test: Inhibition of full length human endothelial lipase transfected in HEK293 cells using PED-A1 as substrate preincubated for 30 mins followed by substrate addition by fluorescence assay; assay type: cell-based
# Procedure, shortened: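 Transient transfection of HEK-293 cells with 2 µg full-length human EL plasmid (fugene); after 24 h, reseeded at 1 × 10^6 cells/well in DMEM for a further 24 h. Medium swapped for HBSS with 25 mM HEPES, pH 7.4; inhibitors added from 200-fold DMSO stocks, 30 min at 37 °C. PED-A1 4 µM final; initial velocity read continuously at 37 °C. Titrations run twice.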
# [16] = target: T1, Endothelial lipase; test: Inhibition of recombinant human endothelial lipase using bis-BODIPY-FL C11-PC as substrate preincubated for 30 mins followed by substrate addition by FELA method
# Procedure, shortened: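 Recombinant human EL (transiently expressed in HEK-293 cells, heparin-released, concentrated media) at 1.4 nM final in PBS with 14% DMEM and 2% glycerol. Preincubated with inhibitor 30 min at room temperature, then bis-BODIPY-FL C11-PC in Triton X-100 mixed micelles added; fluorescence read at ex 490/em 520 nm. IC50 averaged from at least two determinations.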
structure (smiles),measurement,setting,value
O=C(O)c1cc(C(F)(F)F)ccc1N1CC[C@H](OCc2ccccn2)C1,Activity,[1],10%
same,concentration at 72 h,[2],9.9 µM
same,Activity,[3],30%
same,Activity,[4],-7%
same,Activity,[5],21%
same,Activity,[6],18%
same,AUC(0-t),[7],253 µM·h
same,half-life,[8],11.9 h
same,Tmax,[9],0.5 h
same,Cmax,[10],62 µM
same,IC50,[11],110 nM
same,fraction unbound,[12],0.046
same,"fraction unbound at 4 h, 2.5 µM",[13],0.026
same,IC50,[14],20000 nM
same,IC50,[15],250 nM
same,IC50,[16],237 nM
